In the library only some 2.6% were active in any assay of this set; here they are far more common.
SENP6 inh = blocks the human protease SENP6; Q9GZR1; Recombinant SENP6 catalytic domain, aminoluciferin luminescence; inhibition, % at 10 µM; 330,000 tested, 1.8% active;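 active = inhibition above about 50% at the single tested dose, limit read from the data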;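 also: plate controls were DMSO wells with enzyme for no effect and DMSO wells lacking enzyme for full effect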
Platelet DG rel = modulates dense granule release in human platelets; human platelet-rich plasma, SFLLRN dense granule ATP release, luminescence; inhibition, %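 (compounds screened at 7.5 µM in platelet-rich plasma)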; 300,000 tested, 0.22% active; AID 1663;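 active = mean replicate score, as percent of positive control, at or above 50; inconclusive = mean below 50 but at least one replicate at or above 50; inactive = mean and every replicate below 50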
SENP8 block-1 = inhibitors of human SENP8 protease. Q96LD8. purified SENP8, Z-RLRGG-aminoluciferin cleavage, luminescence. inhibition, % at 10 µM. 330,000 tested, 1.2% active. AID 2540; in the data active = inhibition above about 50%
Target sequence (Q96LD8 whole entry, looked up): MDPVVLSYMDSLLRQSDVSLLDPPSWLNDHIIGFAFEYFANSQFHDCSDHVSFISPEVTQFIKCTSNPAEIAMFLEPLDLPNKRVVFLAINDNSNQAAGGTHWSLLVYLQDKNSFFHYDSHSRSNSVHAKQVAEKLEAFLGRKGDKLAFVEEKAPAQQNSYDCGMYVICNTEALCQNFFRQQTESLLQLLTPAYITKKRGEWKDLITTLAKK
SENP8 block-2 = inhibitors of human SENP8 protease; Q96LD8; recombinant SENP8, Nedd8 substrate fluorescence; inhibition, % at 20 µM; 360,000 tested, 0.64% active; in the data active = inhibition mostly above about 40%, no sharp cut-off; inactive = mostly below about 27%
SENP7 block = SENP7 protease inhibition; Q9BQF6; recombinant SENP7, Z-RLRGG-aminoluciferin luminescence, 40 min; 330,000 tested, 1.5% active; AID 434973; inhibition, % at 5 µM;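 active = inhibition above about 50% at the single test dose, limit read from the data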;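 also: plate controls were DMSO with enzyme for no effect and no enzyme buffer wells for full effect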
SENP1 FRET inh = inhibitors of human SENP1 SUMO protease catalytic domain; recombinant SENP1 catalytic domain, CyPet-SUMO1-YPet FRET cleavage; inhibition, % at 10 µM; 360,000 tested, 0.21% active; AID 624204;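 active = inhibition at least 30% at 10 µM, raw YFP signal under a set limit, fluorescence ratio 0.5 to 1.5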;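 also: 0% = enzyme with DMSO and 100% = no enzyme wells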
Target sequence (Q9P0U3 419-644 limits assumed): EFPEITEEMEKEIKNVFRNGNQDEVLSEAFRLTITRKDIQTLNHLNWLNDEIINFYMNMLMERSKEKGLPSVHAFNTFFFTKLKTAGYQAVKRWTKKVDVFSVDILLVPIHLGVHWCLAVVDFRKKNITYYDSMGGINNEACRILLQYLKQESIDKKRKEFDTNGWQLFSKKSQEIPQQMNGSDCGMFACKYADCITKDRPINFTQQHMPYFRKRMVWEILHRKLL
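Compound: 10 µM single point, 0.5% DMSO; Test system: hSENP1 catalytic domain, recombinant; Timing: 50 min reaction at room temperature; Technique: FRET, CFP and YFP emission; Control set: no-enzyme wells low, DMSO-plus-enzyme wells high control.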
Active calls of the source: *; i = inactive; ? = inconclusive; / = no result given.

SMILES | SENP6 inh | Platelet DG rel | SENP8 block-1 | SENP8 block-2 | SENP7 block | SENP1 FRET inh
COc1ccc(NC(=O)c2cc(-c3cc(Cl)ccc3O)n[nH]2)c(OC)c1 | -5.5 | -5.5 | 1.0 | 12.0 | 0.4 | 0.4
Cc1sc2ncnc(N/N=C/c3ccc(O)cc3)c2c1C | -7.3 | -5.0 | -9.1 | 7.5 | 2.9 | 10.9
Cc1ccccc1NC(=O)Nc1ccccc1C(=O)NCc1ccccc1 | 10.3 | 5.9 | 3.6 | -141.5 | 4.1 | 0.8
CCOC(=O)N1CCC(N2C(=O)c3ccc(C(=O)Nc4ccc(OC)c(OC)c4)cc3C2=O)CC1 | 14.5 | -5.3 | 5.4 | 12.8* | -2.6 | 1.8
COc1cc2c(cc1OC)CN(C(=O)CCN1C(=O)C3CCCCC3C1=O)CC2 (centres undefined) | -15.5 | 1.7 | 1.4 | 16.9 | 3.5 | 2.4
Cc1cc(/C=N/Nc2nc(N)ncc2[N+](=O)[O-])c(C)n1-c1ccccc1F | 101.9* | 28.1 | 94.9* | / | 94.5* | /
COC(=O)Nc1nnc(-c2ccccc2OC)s1 | 41.6 | -7.6 | 33.3 | -167.6 | 67.3* | -9.4
C/C(=N/Nc1ccc(C(=O)O)cc1)c1ccc(O)c(O)c1O | -6.3 | -5.9 | -16.7 | 46.9* | -0.7 | 0.5
COc1ccc(CC(=O)NNS(=O)(=O)c2cccc([N+](=O)[O-])c2)cc1OC | -6.9 | 2.6 | 2.7 | 13.9 | -4.8 | 4.4
Nc1nc2ccccc2n1C(=O)c1cccs1 | 11.3 | 15.7 | 58.3* | -44.7 | 74.2* | -3.7
CCCc1cc(=O)[nH]c(/N=C(/NC(=O)C(C)N2C(=O)c3ccccc3C2=O)Nc2ccccc2)n1 (centres undefined) | -8.8 | -0.8 | -7.6 | 8.9 | -5.5 | 0.9
O=C(C1CCN(S(=O)(=O)c2cccc3cccnc23)CC1)N1CCc2ccccc21 | -4.6 | -0.7 | -4.3 | 14.9 | -7.7 | 0.0
CCOC(=O)c1c(C)[nH]c(N=Nc2ccc(OC)cc2)c1C | 61.3* | 7.8 | 33.5 | 49.4* | 17.2 | -0.9
N#C/C(=C\c1cccc2ccccc12)c1nn(-c2ccccc2)c(N)c1C#N | -3.7 | 1.0 | 7.6 | / | 3.3 | /
COCCN(C(=O)CCC(=O)Nc1nccs1)C(C(=O)NC(C)(C)C)c1ccc(C)cc1 (centres undefined) | -34.6 | -12.1 | -3.0 | 10.3 | -4.1 | 0.1
Cc1cc(C)cc(NC(=S)N=Nc2c(O)n(C)c3ccc(S(=O)(=O)N4CCOCC4)cc23)c1 | -21.8 | -1.2 | 5.9 | -0.7 | 1.7 | 3.4
Cc1ccc(N2NC(=O)/C(=C/c3ccc(-c4ccc(Cl)c(C(=O)O)c4)o3)C2=O)cc1 | -6.4 | -10.4 | 2.2 | -29.9 | -2.3 | -108.9
Cc1ccc(OCCC(=O)Nc2ccc3c(c2)OCO3)cc1 | -0.8 | / | -11.1 | 10.3 | -5.3 | -0.2
Cc1cc(N=Nc2ccc(Cl)cc2)cc(CN2CCCC2)c1O | -5.5 | 2.0 | -7.3 | 42.8* | -11.3 | 6.0
Cc1cccc(C(=O)OCC(=O)NNC(=O)c2cccs2)c1O | 1.2 | -1.1 | -4.4 | 12.5 | 4.5 | 0.3
COc1ccc(/C=N/NC(=O)Cc2csc(Nc3cccc(C(F)(F)F)c3)n2)c(OC)c1 | -3.7 | 5.5 | -0.6 | 12.0 | 1.4 | -0.5
CCOc1ccccc1C=C1SC(=S)N(CC)C1=O | / | / | / | 35.6* | / | -7.2
CN(C)c1ccc(-c2ccc3oc(-c4ccsc4)cc(=O)c3c2)cn1 | -13.1 | / | -9.5 | -57.2 | 29.9 | -0.8
CSc1ncccc1C(=O)OCC(=O)N1CCN(C(=O)c2ccco2)CC1 | -4.1 | / | 0.8 | 0.6 | 8.7 | 4.1
Cc1cccc(Nc2nnc(SCC(=O)NCC3CCCO3)s2)c1C (centres undefined) | -9.0 | / | -12.5 | 12.8 | -11.6 | 0.0
SMILES | SENP6 inh | Platelet DG rel | SENP8 block-1 | SENP8 block-2 | SENP7 block | SENP1 FRET inh
Cc1cc(C)n(CCN(C)Cc2nc(Cc3ccccc3F)no2)n1 | 1.8 | -1.3 | 6.1 | 10.7 | -0.3 | -0.9
COc1ccc(S(=O)(=O)NC(=O)C2(C)CCN2C(=O)c2ccc(C(F)(F)F)nc2C)cc1 (centres undefined) | / | / | / | 14.4 | / | 3.0
O=C(Nc1ccc2oc(-c3ccccc3F)nc2c1)c1ncn[nH]1 | 81.6* | 2.6 | 51.0* | i | 81.3* | 1.7
CN(C)c1ccc(NC(=O)Nc2ccc3snnc3c2)cc1 | 70.0* | -43.3 | 23.0 | 28.4 | 61.9* | 4.2
O=C(O/N=C1\CCCc2ccccc21)C1CC1 | 8.2 | -0.9 | -0.4 | 21.0 | 2.1 | 3.3
CCOC(=O)C1CCN(C=Nc2cc(C)on2)CC1 | -8.5 | 56.7* | -8.8 | 13.7 | -7.8 | 0.1
COc1cc(/C=N/N=C(\N)c2nonc2N)cc(OC)c1O | -10.8 | 15.8 | -2.2 | 34.0 | -7.6 | 16.7
COc1ccc(/C=C2\SC(=O)N(CCCC(=O)Nc3ccc(C(=O)O)cc3)C2=O)cc1 | / | / | / | 10.9 | / | 1.8
CCc1ccc2nc(N3C(=O)C(O)=C(C(=O)c4ccco4)C3c3cccs3)sc2c1 (centres undefined) | 55.4* | 2.3 | 29.6 | -114.2 | 38.3 | -18.1
O=C(Nc1ccccc1N1CCOCC1)C1=NN(c2c(F)c(F)cc(F)c2F)C(=O)CC1 | 6.9 | / | 2.5 | 10.7 | 0.1 | 1.6
CC(=O)Nc1ccc(NC(=O)C2(C)Cc3c(-c4cccc(C(N)=O)c4)ccnc3O2)cc1 (centres undefined) | / | / | / | -4.0 | / | -2.5
CCC(C)(C)C1CCc2[nH]nc(C(=O)N/N=C(\C)c3ccco3)c2C1 (centres undefined) | 58.0* | 3.2 | 46.0 | 26.2 | 39.1 | -0.3
CC(C)(C)c1nnc(NC(=O)c2cccnc2)s1 | -12.3 | -5.9 | -9.6 | 11.1 | -12.0 | 1.9
Cc1ccccc1NC(=O)c1ccc2c(c1)N(C)CCS2 | 33.4 | 0.0 | 15.0 | -395.9 | 8.2 | -3.1
Nc1cccc(C2=Nc3cccc4cccc(c34)N2)c1 | / | 1.8 | / | 45.7* | / | -6.5
COc1nccnc1NS(=O)(=O)c1ccc(NC(=S)NC(=O)c2ccc(F)cc2)cc1 | 85.8* | 10.7 | 77.9* | 22.3 | 69.3* | -0.8
O=C(NC(=Nc1nc2ccccc2o1)NC(=O)c1ccccc1)c1ccccc1 | -1.6 | 2.6 | -1.6 | -351.4 | -1.8 | -1.4
O=C(Nc1cccc(-c2ccc(N3CCOCC3)nn2)c1)c1ccc([N+](=O)[O-])cc1 | 46.7 | -3.6 | 24.8 | 12.1 | 44.7 | -0.1
Cc1sc(NC(=O)C2C3CCC(O3)C2C(=O)O)nc1-c1ccc(CC(C)C)cc1 (centres undefined) | 55.8* | 3.2 | 4.3 | 12.4 | 14.1 | 0.7
Cc1ccc(NC(=S)N=Nc2c(O)n(C)c3ccc(S(=O)(=O)N4CCOCC4)cc23)cc1 | / | -13.4 | / | 29.8* | / | 5.9
COC(=O)c1ccc(CSc2nnc(N)s2)cc1 | -35.4 | 74.9* | -8.8 | 21.4 | -4.3 | 1.5
O=C(Nc1ccccc1)Nc1ccc(-n2ccc(C(F)(F)F)n2)cc1 | 70.8* | 14.9 | 56.7* | 7.6 | 57.5* | -0.1
O=C(NC1CCCCC1)c1cc(S(=O)(=O)N2CCN(c3ccccc3)CC2)ccc1Cl | -6.0 | / | 7.0 | 7.5 | 4.4 | 3.4
COc1ccccc1N1C(=O)C(Cl)=C(Nc2ccccc2O)C1=O | / | -0.7 | / | 29.9 | / | 46.5*
Cc1ccc(S(=O)(=O)NNC(=O)c2ccccc2O)cc1 | -7.0 | -15.6 | 4.5 | -15.6 | 0.3 | 1.1

Screening data: PubChem, several laboratories
